Results taken from PubChem BioAssay AID1899 (The Scripps Research Institute Molecular Screening Center, 2009).
Hit rate of the full screen: of about 300,000 compounds, about 1,000 (0.33%) were called active.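 Rule for the calls: active = inhibition above the mean of all tested compounds plus 3 SD, set per screening campaign (cut at about 45% in these data); inactive = the rest.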 This excerpt belongs to a sample that is enriched for actives.

Tested on: HCV core protein (residues 1-106) dimerization
Assay: inhibitors of HCV core protein dimerization, primary screen, biochemical, TR-FRET, high-throughput (AID 1899)
Settings: TR-FRET GST/Flag-core106 dimerization, 1536-well; at 5 µM; stronger effect = higher value
How it was run: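 Assay system – GST-tagged and Flag-tagged HCV core protein residues 1-106 · Quantity – core106 proteins, GST 13.5 nM and Flag 17 nM · Benchmarks – unlabelled core106 and no-GST-core106 wells · Read-out basis – percent inhibition of core106 dimerization signal · Detection – time-resolved FRET, ex 340 nm, em 617 and 671 nm · Schedule – 4 h at 22.5 °C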

Compound | inhibition
O=C1NC(=O)N(c2ccccc2)C(=O)/C1=C/c1ccc([N+](=O)[O-])s1 | -5.13% (inactive)
Cc1cccc(N2C(=O)NC(=O)/C(=C\c3cnn(-c4ccccc4)c3)C2=O)c1 | 46.9% (active)
CN1C2C=C(N(C(=O)c3ccc(Cl)cc3)c3ccccc3)CC1CC2 (stereo not given) | -2.38% (inactive)
CSC1=NP(=S)(SC)N(C)c2nc3n(c21)CCC3 (stereo not given) | 8.93% (inactive)
COc1cccc(N2C(=O)NC(=O)/C(=C\c3cn(C)c4ccccc34)C2=O)c1 | -2.56% (inactive)
